Experimental data taken from ChEMBL document CHEMBL1154352, “Toll-like receptor 7 selective synthetic oligoribonucleotide agonists: synthesis and structure-activity relationship studies” (J Med Chem, 2009).
Active and inactive are the calls of the source. The rule behind the calls is not given here.

What was measured:
[1] = Metabolic stability in human serum assessed as full length product remaining after 10 mins by HPLC; assay type: ADME, cell-free; details: read-out: Stability
Outline: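 About 0.5 A260 units compound in 1% human serum in PBS, 37 °C; aliquot taken at 10 min, analysed by anion-exchange HPLC for percent intact full-length product.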

[2] = molecular target: T1, Toll-like receptor 7 (Homo sapiens) (UniProt Q9NYK1); test: Activation of human TLR7 expressed in HEK293XL assessed as fold induction of NF-kappaB activity at 50 ug/ml after 18 hrs by reporter gene assay relative to control
T1 sequence (whole entry): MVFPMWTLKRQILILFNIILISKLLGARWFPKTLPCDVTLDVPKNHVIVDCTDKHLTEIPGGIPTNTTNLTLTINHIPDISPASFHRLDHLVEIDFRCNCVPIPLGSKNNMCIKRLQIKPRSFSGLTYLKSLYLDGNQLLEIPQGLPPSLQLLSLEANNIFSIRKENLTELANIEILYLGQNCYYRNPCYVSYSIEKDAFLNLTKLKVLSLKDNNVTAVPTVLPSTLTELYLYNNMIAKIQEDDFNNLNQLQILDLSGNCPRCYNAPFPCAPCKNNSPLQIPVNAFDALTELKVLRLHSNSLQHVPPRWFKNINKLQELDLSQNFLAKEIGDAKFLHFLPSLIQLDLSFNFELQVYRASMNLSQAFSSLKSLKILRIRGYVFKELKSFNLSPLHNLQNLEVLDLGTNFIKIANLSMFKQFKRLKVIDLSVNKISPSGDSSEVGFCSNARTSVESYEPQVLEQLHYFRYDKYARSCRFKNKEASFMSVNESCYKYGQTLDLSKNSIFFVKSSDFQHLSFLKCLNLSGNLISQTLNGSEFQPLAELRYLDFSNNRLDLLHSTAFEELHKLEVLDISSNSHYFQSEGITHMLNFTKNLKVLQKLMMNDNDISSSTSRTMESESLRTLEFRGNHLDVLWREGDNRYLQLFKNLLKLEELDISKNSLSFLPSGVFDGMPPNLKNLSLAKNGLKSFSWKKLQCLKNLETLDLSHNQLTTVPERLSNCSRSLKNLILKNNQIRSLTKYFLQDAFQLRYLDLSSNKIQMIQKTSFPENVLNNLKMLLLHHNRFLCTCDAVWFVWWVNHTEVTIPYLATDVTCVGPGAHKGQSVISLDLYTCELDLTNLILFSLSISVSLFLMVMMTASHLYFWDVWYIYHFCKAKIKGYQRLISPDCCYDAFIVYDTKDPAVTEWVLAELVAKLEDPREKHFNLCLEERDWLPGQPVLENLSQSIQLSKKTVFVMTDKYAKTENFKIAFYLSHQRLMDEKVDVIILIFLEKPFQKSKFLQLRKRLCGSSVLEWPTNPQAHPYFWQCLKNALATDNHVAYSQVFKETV
Outline: (§1)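 HEK293 cells stably expressing human TLR7 or TLR8, transiently transfected with SEAP reporter plasmid; medium replaced, SIMRA compounds added, 18 h incubation. Supernatant SEAP measured by QuantiBlue; expressed as fold increase in NF-κB activity over PBS control. Tabulated data at 50 μg/mL, representative of three independent experiments.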

[3] = molecular target: T2, Toll-like receptor 8 (Homo sapiens) (UniProt Q9NR97); test: Activation of human TLR8 expressed in HEK293XL assessed as fold induction of NF-kappaB activity at 50 ug/ml after 18 hrs by reporter gene assay relative to control; outline: as §1
T2 sequence (whole entry): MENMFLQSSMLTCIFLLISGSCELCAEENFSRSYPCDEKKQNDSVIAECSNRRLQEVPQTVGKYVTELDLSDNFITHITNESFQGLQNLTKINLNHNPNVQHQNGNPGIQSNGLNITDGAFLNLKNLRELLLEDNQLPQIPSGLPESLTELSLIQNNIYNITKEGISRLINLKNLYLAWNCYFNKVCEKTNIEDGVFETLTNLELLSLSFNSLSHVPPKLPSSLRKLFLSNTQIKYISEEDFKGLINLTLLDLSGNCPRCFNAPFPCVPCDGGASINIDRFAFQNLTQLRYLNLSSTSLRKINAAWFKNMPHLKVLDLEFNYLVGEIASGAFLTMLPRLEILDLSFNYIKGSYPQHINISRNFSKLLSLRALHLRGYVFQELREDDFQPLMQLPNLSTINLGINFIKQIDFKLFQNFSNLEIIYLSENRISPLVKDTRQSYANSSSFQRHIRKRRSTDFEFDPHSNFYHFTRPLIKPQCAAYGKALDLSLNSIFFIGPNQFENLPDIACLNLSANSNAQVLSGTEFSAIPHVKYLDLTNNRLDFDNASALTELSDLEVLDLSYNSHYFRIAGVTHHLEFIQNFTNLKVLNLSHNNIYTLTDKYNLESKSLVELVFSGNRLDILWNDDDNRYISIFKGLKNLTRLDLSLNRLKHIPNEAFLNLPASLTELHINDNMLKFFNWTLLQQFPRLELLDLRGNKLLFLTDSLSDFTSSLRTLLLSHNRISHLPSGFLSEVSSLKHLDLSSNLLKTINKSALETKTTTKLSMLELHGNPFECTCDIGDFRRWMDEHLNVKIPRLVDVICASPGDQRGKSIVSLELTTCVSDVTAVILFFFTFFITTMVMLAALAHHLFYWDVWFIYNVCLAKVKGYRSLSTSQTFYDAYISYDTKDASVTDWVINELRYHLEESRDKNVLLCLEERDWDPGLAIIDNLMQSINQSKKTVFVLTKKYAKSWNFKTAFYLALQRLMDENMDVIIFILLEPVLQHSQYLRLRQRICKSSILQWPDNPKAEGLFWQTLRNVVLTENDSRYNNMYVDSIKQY

[4] = species on record: Homo sapiens; test: Ratio of human TLR7 activity to human TLR8 activity
Outline: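 TLR7/TLR8 ratio computed from fold NF-κB (SEAP reporter) activation in HEK293 cells stably expressing human TLR7 versus TLR8, compounds at 50 μg/mL, 18 h exposure; representative of three independent experiments.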

[5] = test system: Splenocyte; test: Immunomodulatory activity in C57BL/6 mouse splenocytes bearing TLR7 receptor assessed as IL6 release at 100 ug/ml after 24 hrs by ELISA; assay type: functional, cell-based
Outline: (§2)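 C57BL/6 splenocytes in RPMI 1640 with 10% FBS, penicillin/streptomycin, 2 mM L-glutamine, plated at 5 × 10^6 cells/mL; compounds in PBS added, 37 °C for 24 h. Supernatant IL-12 and IL-6 by ELISA; representative of three independent experiments.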

[6] = test system: Splenocyte; test: Immunomodulatory activity in C57BL/6 mouse splenocytes bearing TLR7 receptor assessed as IL12 release at 100 ug/ml after 24 hrs by ELISA; assay type: functional, cell-based; outline: as §2
[7] = test system: PBMC; test: Immunomodulatory activity in human PBMC assessed as induction of TNFalpha at 100 ug/ml after 24 hrs; assay type: functional, cell-based
Outline: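 Human PBMCs plated at 5 × 10^6 cells/mL; compounds dissolved in PBS added at various concentrations, 37 °C for 24 h. Supernatant cytokines/chemokines quantified with human Luminex multiplex kit.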

- remaining at 10 min [1]: 71%
- fold change (FC) [2]: 27
- fold change (FC) [3]: 1.7
- Ratio [4]: 15.9
- Activity [5]: Active
- Activity [6]: Active
Compound: Nc1ccn([C@@H]2O[C@H](COP(=O)(S)O[C@H]3[C@@H](O)[C@H](n4cnc5c(N)ncnc54)O[C@@H]3CO)[C@@H](OP(=O)(S)OC[C@H]3O[C@@H](n4ccc(=O)[nH]c4=O)[C@H](O)[C@@H]3OP(=O)(S)OC[C@H]3O[C@@H](n4ccc5c(=O)[nH]c(N)nc54)[C@H](O)[C@@H]3OP(=O)(S)OC[C@H]3O[C@@H](n4ccc(N)nc4=O)[C@H](O)[C@@H]3OP(=O)(S)OC[C@H]3O[C@@H](n4ccc5c(=O)[nH]c(N)nc54)[C@H](O)[C@@H]3OP(=O)(S)OC[C@H]3O[C@@H](n4cnc5c(N)ncnc54)[C@H](O)[C@@H]3OP(=O)(S)OC[C@H]3O[C@@H](n4ccc5c(=O)[nH]c(N)nc54)[C@H](O)[C@@H]3OP(=O)(S)OC[C@H]3O[C@@H](n4ccc(N)nc4=O)[C@H](O)[C@@H]3OP(=O)(S)OC[C@H]3O[C@@H](n4ccc(=O)[nH]c4=O)[C@H](O)[C@@H]3OP(=O)(S)OC[C@H]3O[C@@H](n4ccc(=O)[nH]c4=O)[C@H](O)[C@@H]3OP(=O)(S)OCC(O)COP(=O)(S)O[C@H]3[C@@H](O)[C@H](n4ccc(=O)[nH]c4=O)O[C@@H]3COP(=O)(S)O[C@H]3[C@@H](O)[C@H](n4ccc(=O)[nH]c4=O)O[C@@H]3COP(=O)(S)O[C@H]3[C@@H](O)[C@H](n4ccc(N)nc4=O)O[C@@H]3COP(=O)(S)O[C@H]3[C@@H](O)[C@H](n4ccc5c(=O)[nH]c(N)nc54)O[C@@H]3COP(=O)(S)O[C@H]3[C@@H](O)[C@H](n4cnc5c(N)ncnc54)O[C@@H]3COP(=O)(S)O[C@H]3[C@@H](O)[C@H](n4ccc5c(=O)[nH]c(N)nc54)O[C@@H]3COP(=O)(S)O[C@H]3[C@@H](O)[C@H](n4ccc(N)nc4=O)O[C@@H]3COP(=O)(S)O[C@H]3[C@@H](O)[C@H](n4ccc5c(=O)[nH]c(N)nc54)O[C@@H]3COP(=O)(S)O[C@H]3[C@@H](O)[C@H](n4ccc(=O)[nH]c4=O)O[C@@H]3COP(=O)(S)O[C@H]3[C@@H](O)[C@H](n4ccc(N)nc4=O)O[C@@H]3COP(=O)(S)O[C@H]3[C@@H](O)[C@H](n4cnc5c(N)ncnc54)O[C@@H]3CO)[C@H]2O)c(=O)n1 (some centres not stated)
- Activity [7]: 43.5 pg/mL
